# According to the EternaBench riboswitch data:
# Tested on: MS2 coat protein
# Test: apparent Kd, MS2 coat protein; higher = weaker binding; RNA-MaP array; FMN 200 µM where present
# Outline: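 Designs on Illumina sequencing-chip clusters, transcribed by stalled E. coli RNA polymerase, were exposed to SNAP-549-labelled MS2 coat protein in doubling steps from 0.7 or 1.5 nM up to 3 µM, without and then with constant ligand. The buffer held 100 mM Tris-HCl pH 7.5, 80 mM KCl, 4 mM MgCl2, BSA, DTT, yeast tRNA and Tween-20. Apparent Kd values are medians of filtered per-cluster binding-curve fits to green signal normalised to red-channel RNA signal and control-cluster median Fmax.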
# [1] = designed as: OFF switch for flavin mononucleotide, no ligand
# [2] = ligand present: flavin mononucleotide, designed as: OFF switch for flavin mononucleotide
# [3] = designed as: ON switch for flavin mononucleotide, no ligand
# [4] = ligand present: flavin mononucleotide, designed as: ON switch for flavin mononucleotide
Sequence,apparent Kd [1] [µM],apparent Kd [2] [µM],apparent Kd [3] [µM],apparent Kd [4] [µM]
GGUGCGAUGUAGAAGGCAGAUCUGAUUCAGAUCUGAGGAUAUACAUGAGGAUCACCCAUGUUACGCACCAGCACGAGAGUGCAA,0.00618,0.0111,,
GACAAGGGAGGAUAUGCACAAGGGAUAUCUGACAUGCCGAUACAUGAGGAUCACCCAUGUAGAAGGCCCGAAUA,0.0114,0.0183,,
UAUUAACACGAAGGAUAUGCUUACAUGAGGAUCACCCAUGUAUGUAUAUUGAUCCAGAGUUUUGAGCAGAAGGUCGUGAGUAAA,0.0323,0.153,,
UGGUACUAGGGAGGAUAUGGGAAGAUACAUGAGGAUCACCCAUGUUUAAGAACGCCGAGAGGCAACUAGAAGGCCCUAGUACCU,,,0.34,0.0148
CAUGUUAUACAGGAUAUCCGUAUGUAAUUCGUCGGAGAAGGGUAUACAUGAGGAUCACCCAUGUAUUCCUAGCU,0.0161,0.0208,,
UUAUGAGAGCAGGAUAUCUUAUUUUUUUUUUAUGGAGAAGGGCUCACAUGAGGAUCACCCAUGUGGUCCUAGAU,0.0279,0.0544,,
GGGAGUCUACAUGAGGAUCACCCAUGUGGUCCAGCAGGAACACAGGAUAUCCAAUGAGAUUCUCGGGAGAAGGGUGAAUGCUUA,,,0.107,0.174
GGCACCAUCACAGGAUAUGCUUUCUUUUGGGAAGCAGAAGGGUGUAACAUGAGGAUCACCCAUGUGGUGCCAGGGCGUGAGCCC,,,0.175,0.014
AAGACACAUGAGGAUCACCCAUGUUAGGAUAUACGCAUGCAUGCAUGCAUGCAUGCAAGUAGAAGGAACCAUGC,0.0305,0.0306,,
AGAUAUGAUGCAGGAUAUCUAUCUUGAAUGAGGAGAGAAGGGCAAACAGAGACAUAAGCCUUAUUACAUGAGGAUCACCCAUGU,0.0101,0.00883,,
GCUAUCGAUGUAGGAUAUGCUAGGGAAACCCUGGCAGAAGGACAUGAGGAUCACCCAUGUCAAUGGAUGGAGAGAAGAGAUGGC,0.0256,0.0743,,
AAGAACGCAGGAUAUAUUAAGGGACAAAGAAGGAAGAAUAAACAUGAGGAUCACCCAUGUAGAAGGGCGAAGAA,0.0605,0.058,,
AGGUACAUGAGGAUCACCCAUGUAAGAGCCCUCAUGCGAUGUAGAAGGAUAAUGCGAGAAGUGCUAUAGGAUAUACAUGAGAAA,0.14,0.143,,
GCGAAUUAGUGAGGAUAUACAUAAUUUAUAACUGUAGAAGGCACAAACCUCAAGACAUGAGGAUCACCCAUGUGGUAUUACGCU,0.112,0.281,,
AUACUAAAUGAAGGAUAUCUAAGCAUAAACCUGAGAGAAGGUCAUUUUUACAUGAGGAUCACCCAUGUUGUGAUUAAUGGGUAA,0.201,0.366,,
CUAAAUCAUGUAGGAUAUCGAUUGCGUCGCGAUCGAGAAGGACAUGAGGAUCACCCAUGUCAGAACGUCUGCGUUCAGACGUUG,0.0485,0.361,,
GGAUCGAAUGUGAGGAUAUGCUGGUCCUUGGAUCAGCAGAAGGCACAUGAGGAUCACCCAUGUCCAAGCGGUCC,0.211,0.559,,
GUCGGAAACGACAAUGAUAGGACUGAGGAUAUACAUAAGUUAGUCCACACAUGAGGAUCACCCAUGUAGAAGGCAGUCCUAUCU,0.0295,0.357,,
UGGUACAUGGGAGGAUAUCAUGUAGACACAUGAGGAUCACCCAUGUCGAUGGAGACAUCGGAGAUUGAGAAGGCCCAUGUACCU,,,0.226,0.0083
AGUCGGAGCAGAGGAUAUAUACAUGAGGAUCACCCAUGUAAAUGGAAUAGCUGGAAACAGCAAGUAUAGAAGGCUGCUCCGACA,0.0395,0.118,,
UUGUAAACUAUCCGUACAUGAGGAUCACCCAUGUGCAAGAGCAGAAGGACGUGGCACUCGAGUACGUAGGAUAUGCAUGGAUGG,,,0.0272,0.00959
UUGUUACGAUUAGGAUAUUAUAGAUUGAAUAGUAUGAUUUACAUGAGGAUCACCCAUGUUACAUUUAAGAAGGAAUCGAAUUAU,0.0211,0.0169,,
AACAUGUCAGGAUAUGCGAAGGCGUCUGACAGACGAGGCUAGCAGAAGGGACAUGAGGAUCACCCAUGUAAAAA,0.0989,0.129,,
